Test results published in ChEMBL document CHEMBL1152741, “Discovery, design, and synthesis of anti-metastatic lead phenylmethylene hydantoins inspired by marine natural products” (Bioorg Med Chem, 2009).
pEC50: −log10 of the molar value. Values belong to the compound of their own block, whether it stands above or below them. Activity calls are given as the source filed them. The rule behind the calls is not given here.

Experiments:
[1] = Antiinvasive activity in human PC3M cells expressing CTR assessed as inhibition of calcitonin-induced cell migration after 24 hrs by spheroid disaggregation assay; type: functional, cell-based; details: PC-3M
PC-3M [2] = test: Antiinvasive activity in human PC3M cells expressing CTR assessed as change in core spheroid at => 100 uM after 48 hrs by spheroid disaggregation assay; type: functional, cell-based
[3] = Antimetastatic activity against human PC3M cells expressing CTR assessed as reduction in migration area at 200 uM after 48 hrs by spheroid disaggregation assay; type: functional, PC-3M
Summary of the method: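 PC-3M-CT+ cells (which secrete calcitonin and carry CTR) are formed into spheroids from 5 × 10^4/mL cells in serum-free RPMI 1640. Plates are rocked 2 days at 37°C, giving spheroids of 150–300 μm. Single spheroids are placed on ECM-coated wells in serum-free medium, with t = 0 set at 1 h. They are photographed, kept 48 h at 37°C, then fixed and Diff-Quik stained. Radial migration distance is measured by micrometer after subtracting the initial diameter. Compounds are tested at 200 μM.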

PC-3M [4] = test: Cytotoxicity against human PC3M cells assessed as cell viability up to 50 uM by MTT assay; type: functional, cell-based

pEC50 [1]: 4.52
SMILES: CCSc1ccc(/C=C2\NC(=O)NC2=O)cc1
Activity (PC-3M [2]): inactive
Activity [3]: 15.5 um

SMILES: O=C1NC(=O)/C(=C/c2ccccc2-c2ccccc2)N1
Activity (PC-3M [2]): inactive
Activity [3]: 56 um

SMILES: Cc1ccc(/C=C2\NC(=O)NC2=O)c(F)c1F
Activity (PC-3M [2]): inactive
Activity [3]: 175 um

pEC50 [1]: 3.82
SMILES: O=C1NC(=O)/C(=C/c2ccc(O)cc2)N1 [4-HYDROXYPHENYLMETHYLENE HYDANTOIN]
Activity (PC-3M [4]): inactive
Activity (PC-3M [2]): inactive

SMILES: O=C1NC(=O)/C(=C/c2cccc(-c3ccccc3)c2)N1
Activity (PC-3M [2]): inactive
Activity [3]: 76 um

SMILES: O=C1NC(=O)/C(=C/c2ccc(-c3cccs3)cc2)N1
Activity (PC-3M [2]): inactive
Activity [3]: 39 um

SMILES: N#Cc1cccc(/C=C2\NC(=O)NC2=O)c1
Activity (PC-3M [2]): inactive
Activity [3]: 195 um

SMILES: O=C1NC(=O)/C(=C/c2ccccc2-c2cccs2)N1
Activity (PC-3M [2]): inactive
Activity [3]: 50 um
